Data taken from ChEMBL document CHEMBL1811874, “The effect of sulfonate leaving groups on the hypoxia-selective toxicity of nitro analogs of the duocarmycins” (Bioorg Med Chem, 2011).
Values after ≈ are worked out from the molar mass of the structure shown. Each block holds one molecule with its values, some of them ahead of it.

Tests used:
[1] = tested on: SK-OV-3; experiment: Cytotoxicity against human SKOV3 cells assessed as reduction of cell density incubated for 4 hrs in oxic (aerobic) condition measured 5 days post dose by SRB assay; type: functional, cell-based
In short: (§1)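 Log-phase monolayers given a 4 h drug exposure under aerobic (20% O₂) or anoxic (<20 ppm O₂) conditions. Cells were then stained with sulforhodamine B 5 days later. IC50 was interpolated as the concentration that cut cell density to 50% of same-plate controls. Values are means of two to seven experiments.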

[2] = tested on: SK-OV-3; experiment: Hypoxic cytotoxicity ratio, ratio of IC50 for human SKOV3 cells in oxic (aerobic) condition to IC50 for human SKOV3 cells in hypoxic (anoxic) conditions; type: functional
In short: (§2)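 HCR was calculated as IC50(oxic)/IC50(hypoxic) after 4 h drug exposure at 20% O₂ or <20 ppm O₂, with SRB read-out 5 days later.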

[3] = tested on: SK-OV-3; experiment: Cytotoxicity against human SKOV3 cells assessed as reduction of cell density incubated for 4 hrs in hypoxic (anoxic) condition measured 5 days post dose by SRB assay; type: functional, cell-based; in short: as §1
[4] = Solubility in alphaMEM culture medium containing 5% FCS at 22 degC; type: physicochemical
In short: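 Solubility was measured in αMEM with 5% FCS, equilibrated with 5% CO₂/air, at 22 °C.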

[5] = tested on: HT-29; experiment: Cytotoxicity against human HT-29 cells assessed as reduction of cell density incubated for 4 hrs in hypoxic (anoxic) condition measured 5 days post dose by SRB assay; type: functional, cell-based; in short: as §1
[6] = tested on: HT-29; experiment: Cytotoxicity against human HT-29 cells assessed as reduction of cell density incubated for 4 hrs in oxic (aerobic) condition measured 5 days post dose by SRB assay; type: functional, cell-based; in short: as §1
[7] = tested on: A549; experiment: Cytotoxicity against human A549 cells after 24 hrs; type: functional, cell-based; conditions: A549, 24 h
[8] = tested on: HT-29; experiment: Hypoxic cytotoxicity ratio, ratio of IC50 for human HT-29 cells in oxic (aerobic) condition to IC50 for human HT-29 cells in hypoxic (anoxic) conditions; type: functional; in short: as §2
[9] = tested on: CHO-AA8; experiment: Cytotoxicity against chinese hamster ovary AA8 cells incubated for 4 hrs; type: functional, cell-based; conditions: Cricetulus griseus, CHO-AA8, 4 h
[10] = tested on: EMT6; experiment: Cytotoxicity against mouse EMT6 cells; type: functional, cell-based
[11] = tested on: SK-OV-3; experiment: Cytotoxicity against human SKOV3 cells; type: functional, cell-based
In short: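 Log-phase SKOV3 ovarian carcinoma monolayers were exposed to drug for 4 h under aerobic (20% O₂) or anoxic (<20 ppm O₂) conditions, then stained with sulforhodamine B 5 days later. IC50 was interpolated as the concentration that cut cell density to 50% of same-plate controls, given as mean ± SEM of 2–7 experiments. HCR is IC50(oxic)/IC50(hypoxic), taken as means of intraexperiment ratios.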

[12] = tested on: HCT-116; experiment: Cytotoxicity against human HCT116 cells assessed as reduction of cell density incubated for 4 hrs in hypoxic (anoxic) condition measured 5 days post dose by SRB assay; type: functional, cell-based; in short: as §1
[13] = tested on: HCT-116; experiment: Hypoxic cytotoxicity ratio, ratio of IC50 for human HCT116 cells in oxic (aerobic) condition to IC50 for human HCT116 cells in hypoxic (anoxic) conditions; type: functional; in short: as §2
[14] = tested on: A-375; experiment: Cytotoxicity against human A375 cells assessed as reduction of cell density incubated for 4 hrs in hypoxic (anoxic) condition measured 5 days post dose by SRB assay; type: functional, cell-based; in short: as §1
[15] = tested on: C-33-A; experiment: Cytotoxicity against human C33A cells assessed as reduction of cell density incubated for 4 hrs in hypoxic (anoxic) condition measured 5 days post dose by SRB assay; type: functional, cell-based; in short: as §1
[16] = tested on: NCI-H460; experiment: Cytotoxicity against human H460 cells assessed as reduction of cell density incubated for 4 hrs in oxic (aerobic) condition measured 5 days post dose by SRB assay; type: functional, cell-based; in short: as §1
[17] = tested on: A-375; experiment: Hypoxic cytotoxicity ratio, ratio of IC50 for human A375 cells in oxic (aerobic) condition to IC50 for human A375 cells in hypoxic (anoxic) conditions; type: functional; in short: as §2
[18] = tested on: SiHa; experiment: Cytotoxicity against human SiHa cells assessed as reduction of cell density incubated for 4 hrs in hypoxic (anoxic) condition measured 5 days post dose by SRB assay; type: functional, cell-based; in short: as §1
[19] = Hypoxic cytotoxicity ratio, ratio of IC50 for human H1299 cells in oxic (aerobic) condition to IC50 for human H1299 cells in hypoxic (anoxic) conditions; type: functional, NCI-H1299; in short: as §2
[20] = Cytotoxicity against human H1299 cells assessed as reduction of cell density incubated for 4 hrs in hypoxic (anoxic) condition measured 5 days post dose by SRB assay; type: functional, cell-based; conditions: NCI-H1299; in short: as §1
[21] = tested on: C-33-A; experiment: Cytotoxicity against human C33A cells assessed as reduction of cell density incubated for 4 hrs in oxic (aerobic) condition measured 5 days post dose by SRB assay; type: functional, cell-based; in short: as §1
[22] = tested on: PC-3; experiment: Cytotoxicity against human PC3 cells assessed as reduction of cell density incubated for 4 hrs in hypoxic (anoxic) condition measured 5 days post dose by SRB assay; type: functional, cell-based; in short: as §1
[23] = tested on: A-375; experiment: Cytotoxicity against human A375 cells assessed as reduction of cell density incubated for 4 hrs in oxic (aerobic) condition measured 5 days post dose by SRB assay; type: functional, cell-based; in short: as §1
[24] = tested on: SiHa; experiment: Hypoxic cytotoxicity ratio, ratio of IC50 for human SiHa cells in oxic (aerobic) condition to IC50 for human SiHa cells in hypoxic (anoxic) conditions; type: functional; in short: as §2
[25] = tested on: NCI-H460; experiment: Hypoxic cytotoxicity ratio, ratio of IC50 for human H460 cells in oxic (aerobic) condition to IC50 for human H460 cells in hypoxic (anoxic) conditions; type: functional; in short: as §2
[26] = tested on: A549; experiment: Hypoxic cytotoxicity ratio, ratio of IC50 for human A549 cells ells over-expressing human NADPH/cytochrome P450 oxidoreductase in oxic (aerobic) condition to IC50 for human A549 cells ells over-expressing human NADPH/cytochrome P450 oxidoreductase in hypoxic (anoxic) conditions; type: functional; in short: as §2
[27] = tested on: A549; experiment: Cytotoxicity against human A549 cells over-expressing human NADPH/cytochrome P450 oxidoreductase assessed as reduction of cell density incubated for 4 hrs in oxic (aerobic) condition measured 5 days post dose by SRB assay; type: functional, cell-based; in short: as §1
[28] = tested on: HCT-116; experiment: Cytotoxicity against human HCT116 cells assessed as reduction of cell density incubated for 4 hrs in oxic (aerobic) condition measured 5 days post dose by SRB assay; type: functional, cell-based; in short: as §1
[29] = tested on: C-33-A; experiment: Hypoxic cytotoxicity ratio, ratio of IC50 for human C33A cells in oxic (aerobic) condition to IC50 for human C33A cells in hypoxic (anoxic) conditions; type: functional; in short: as §2
[30] = tested on: A549; experiment: Cytotoxicity against human A549 cells assessed as reduction of cell density incubated for 4 hrs in oxic (aerobic) condition measured 5 days post dose by SRB assay; type: functional, cell-based; in short: as §1
[31] = Cytotoxicity against human H1299 cells assessed as reduction of cell density incubated for 4 hrs in oxic (aerobic) condition measured 5 days post dose by SRB assay; type: functional, cell-based; conditions: NCI-H1299; in short: as §1
[32] = tested on: A549; experiment: Cytotoxicity against human A549 cells ells over-expressing human NADPH/cytochrome P450 oxidoreductase assessed as reduction of cell density incubated for 4 hrs in hypoxic (anoxic) condition measured 5 days post dose by SRB assay; type: functional, cell-based; in short: as §1
[33] = tested on: SiHa; experiment: Cytotoxicity against human SiHa cells assessed as reduction of cell density incubated for 4 hrs in oxic (aerobic) condition measured 5 days post dose by SRB assay; type: functional, cell-based; in short: as §1
[34] = tested on: PC-3; experiment: Cytotoxicity against human PC3 cells assessed as reduction of cell density incubated for 4 hrs in oxic (aerobic) condition measured 5 days post dose by SRB assay; type: functional, cell-based; in short: as §1
[35] = tested on: A549; experiment: Hypoxic cytotoxicity ratio, ratio of IC50 for human A549 cells in oxic (aerobic) condition to IC50 for human A549 cells in hypoxic (anoxic) conditions; type: functional; in short: as §2
[36] = tested on: A549; experiment: Cytotoxicity against human A549 cells assessed as reduction of cell density incubated for 4 hrs in hypoxic (anoxic) condition measured 5 days post dose by SRB assay; type: functional, cell-based; in short: as §1
[37] = tested on: PC-3; experiment: Hypoxic cytotoxicity ratio, ratio of IC50 for human PC3 cells in oxic (aerobic) condition to IC50 for human PC3 cells in hypoxic (anoxic) conditions; type: functional; in short: as §2
[38] = tested on: NCI-H460; experiment: Cytotoxicity against human H460 cells assessed as reduction of cell density incubated for 4 hrs in hypoxic (anoxic) condition measured 5 days post dose by SRB assay; type: functional, cell-based; in short: as §1

SMILES: Nc1cc2c(c3ccccc13)C(CCl)CN2C(=O)c1cc2cc(OCCO)ccc2[nH]1 (stereo not given)
IC50 [1]: 3.3 nM | Ratio IC50 [2]: 0.8 | IC50 [3]: 4.2 nM | solubility [4]: 22 µM (≈ 9.59 µg/mL)

SMILES: CN(C)CCOc1ccc2[nH]c(C(=O)N3CC(CCl)c4c3cc([N+](=O)[O-])c3ccccc43)cc2c1 (stereo not given)
IC50 [5]: 480 nM | IC50 [6]: 470 nM | IC50 [1]: 1400 nM | IC50 [3]: 870 nM | solubility [4]: 193 µM (≈ 95.1 µg/mL)

SMILES: CN(C)CCOc1ccc2[nH]c(C(=O)N3C[C@@H](CCl)c4c3cc(O)c3ccccc43)cc2c1
IC50 [7]: 0.026 nM

SMILES: COc1cc2cc(C(=O)N3CC(CCl)c4c3cc(N)c3ccccc43)[nH]c2c(OC)c1OC (stereo not given)
IC50 [9]: < 1 nM | IC50 [10]: 0.4 nM | IC50 [11]: 1.2 nM

SMILES: COc1cc2cc(C(=O)N3CC(COS(=O)(=O)Cc4ccccc4)c4c3cc([N+](=O)[O-])c3ccccc43)[nH]c2c(OC)c1OC (stereo not given)
IC50 [12]: 50 nM | Ratio IC50 [13]: 12.1 | IC50 [5]: 360 nM | IC50 [14]: 410 nM | IC50 [15]: 33 nM | IC50 [16]: 250 nM | Ratio IC50 [17]: 4.12 | IC50 [18]: 450 nM | Ratio IC50 [19]: 3.6 | IC50 [20]: 160 nM | IC50 [21]: 430 nM | IC50 [22]: 210 nM | IC50 [23]: 1230 nM | IC50 [6]: 9800 nM | Ratio IC50 [24]: 30.1 | Ratio IC50 [25]: 7.19 | IC50 [1]: 12000 nM | Ratio IC50 [26]: 16.5 | IC50 [27]: 930 nM | IC50 [28]: 530 nM | Ratio IC50 [29]: 15.6 | IC50 [30]: 1080 nM | Ratio IC50 [2]: 246 | IC50 [31]: 510 nM | IC50 [32]: 95 nM | IC50 [33]: 3000 nM | IC50 [34]: 1900 nM | Ratio IC50 [35]: 3.73 | Ratio IC50 [8]: 37 | IC50 [3]: 82 nM | solubility [4]: 17 µM (≈ 10.7 µg/mL) | IC50 [36]: 400 nM | Ratio IC50 [37]: 10.2 | IC50 [38]: 100 nM

SMILES: COc1ccc(/C=C/C(=O)N2CC(CCl)c3c2cc([N+](=O)[O-])c2ccccc32)cc1O (stereo not given)
IC50 [5]: 590 nM | IC50 [6]: 1700 nM | IC50 [1]: 890 nM | Ratio IC50 [2]: 3.3 | Ratio IC50 [8]: 4.5 | IC50 [3]: 400 nM | solubility [4]: 9 µM (≈ 3.95 µg/mL)

SMILES: COc1cc2cc(C(=O)N3CC(CCl)c4c3cc([N+](=O)[O-])c3ccccc43)[nH]c2c(OC)c1OC (stereo not given)
IC50 [5]: 1600 nM | IC50 [6]: 3400 nM | IC50 [1]: 4200 nM | IC50 [3]: 1700 nM | solubility [4]: 5 µM (≈ 2.48 µg/mL)

Second part, led by results:

solubility [4]: 35 µM (≈ 20.1 µg/mL)
SMILES: COc1ccc(/C=C/C(=O)N2CC(COS(=O)(=O)Cc3ccccc3)c3c2cc([N+](=O)[O-])c2ccccc32)cc1O (stereo not given)
IC50 [5]: 1000 nM | IC50 [6]: 1000 nM | IC50 [1]: 570 nM | Ratio IC50 [2]: 3.9 | Ratio IC50 [8]: 1.1 | IC50 [3]: 160 nM

solubility [4]: 46 µM (≈ 27.7 µg/mL)
SMILES: O=C(c1cc2cc(OCCO)ccc2[nH]1)N1CC(COS(=O)(=O)Cc2ccccc2)c2c1cc([N+](=O)[O-])c1ccccc21 (stereo not given)
IC50 [5]: 660 nM | IC50 [6]: 1800 nM | IC50 [1]: 1200 nM | Ratio IC50 [2]: 7.1 | Ratio IC50 [8]: 2.4 | IC50 [3]: 210 nM

solubility [4]: 70 µM (≈ 43.7 µg/mL)
SMILES: COc1cc2cc(C(=O)N3CC(COS(=O)(=O)C4CCCCC4)c4c3cc([N+](=O)[O-])c3ccccc43)[nH]c2c(OC)c1OC (stereo not given)
IC50 [5]: 440 nM | IC50 [6]: 9900 nM | IC50 [1]: 16000 nM | Ratio IC50 [2]: 146 | Ratio IC50 [8]: 26 | IC50 [3]: 190 nM
